NR3A LBD binder = modulates the human NR3A ligand-binding domain; AID 1259313; hit rate 2.5% among 340,000; NR3A LBD differential scanning fluorimetry, Tm shift; 0% = protein alone, 100% = glycine-bound protein; Tm shift relative to glycine control, % at 25 µM;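 active = melting temperature shift of at least 10% of the positive control shift, at one fixed dose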
EBI2 antag = EBI2 (human) antagonism; P32249; EBI2 beta-arrestin recruitment, luminescence, 7a,25-OHC stimulated; inhibition, % at 5 µM; hit rate 0.81% among 360,000; AID 651636; in the data active = inhibition above about 38%;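 note: enzyme fragment complementation signal reports receptor beta-arrestin coupling in cells; 0% = agonist plus DMSO wells and 100% = wells without agonist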
Target sequence (P32249 whole entry, looked up, the tested form may be a part): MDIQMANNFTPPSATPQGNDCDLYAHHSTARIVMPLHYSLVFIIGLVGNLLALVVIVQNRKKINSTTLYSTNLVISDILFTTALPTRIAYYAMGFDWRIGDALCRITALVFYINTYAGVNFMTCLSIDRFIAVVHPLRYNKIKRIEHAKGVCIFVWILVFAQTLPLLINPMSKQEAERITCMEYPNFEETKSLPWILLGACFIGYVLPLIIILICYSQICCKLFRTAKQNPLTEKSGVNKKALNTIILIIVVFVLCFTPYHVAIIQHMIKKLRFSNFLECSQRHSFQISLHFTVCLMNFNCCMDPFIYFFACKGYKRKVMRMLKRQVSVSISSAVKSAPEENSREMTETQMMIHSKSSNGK
MPTP inh = inhibitors of mitochondrial permeability transition pore; isolated mouse mitochondria, Ca2+ swelling absorbance, 30 min; inhibition, % at 10 µM; hit rate 1.4% among 360,000;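 active = inhibition of 50% or more, scaled per plate between neutral and stimulator controls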;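 note: 0% = DMSO wells given calcium and 100% = 1 mM EGTA wells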
SENP1 inh = SENP1 (human) catalytic domain inhibition | hit rate 0.21% among 360,000 | recombinant SENP1 catalytic domain, CyPet-SUMO1-YPet FRET cleavage | Q9P0U3 | AID 624204 | inhibition, % at 10 µM;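 active = inhibition at least 30% at 10 µM, raw YFP signal under a set limit, fluorescence ratio 0.5 to 1.5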;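 note: 0% = enzyme with DMSO and 100% = no enzyme wells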
Target sequence (Q9P0U3 419-644 limits assumed): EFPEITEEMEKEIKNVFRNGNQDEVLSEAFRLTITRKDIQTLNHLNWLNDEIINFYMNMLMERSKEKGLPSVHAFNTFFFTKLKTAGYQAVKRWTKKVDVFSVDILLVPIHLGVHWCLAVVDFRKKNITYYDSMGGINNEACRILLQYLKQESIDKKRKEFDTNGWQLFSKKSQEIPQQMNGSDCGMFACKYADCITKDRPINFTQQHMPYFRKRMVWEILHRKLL
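Test system: hSENP1 catalytic domain, recombinant; Amount: 20 pM final SENP1 enzyme; Medium: Tris pH 8 buffer plus EDTA, NaCl, BME, BSA, NP40, catalase; Schedule: 50 min enzyme reaction, room temperature, light-protected; Technique: FRET fluorescence in CFP and YFP emission channels; Controls: no-enzyme wells low, DMSO-plus-enzyme wells high control.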
EBI2 conf = EBI2 (human) antagonism, single concentration confirmation | shares compounds with EBI2 antag | EBI2 beta-arrestin luminescence, 7a,25-OHC antagonism | inhibition, % at 5 µM | hit rate 29% among 2,400;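 active = inhibition of at least 50%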
EBI2 ag = counter-screen for EBI2 antagonists: EBI2 agonist activity; shares compounds with EBI2 antag; EBI2-expressing cells, agonist mode, luminescence, 60 min; 0% vehicle, 100% 7α,25-dihydroxycholesterol control; activation, % at 5 µM; 2,400 tested, under 10 active; AID 652000;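 active = activation of at least 50%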
bGal cs = counter-screen for EBI2 antagonists: E. coli beta-galactosidase inhibition; shares compounds with EBI2 antag; purified beta-galactosidase, luminescent Galacton Star, 15 min; inhibition, % at 5 µM; hit rate 1% among 2,400;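 active = replicate-average signal at least 3 plate SD below neutral wells, shown as high inhibition, flagging enzyme-inhibiting false positives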;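 note: 0% = DMSO wells with enzyme and 100% = wells lacking enzyme; higher means stronger loss of beta-gal luminescence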
* = called active by the depositor. An excerpt weighted towards active compounds, which were near 4.4% of everything screened.

COc1ccccc1-c1cnc(C(O)c2ccc(C(C)(C)C)cc2)[nH]1 (centres undefined) was read as EBI2 antag -3, MPTP inh 3 and SENP1 inh -2.
Screening Cc1cc(CNC[C@H]2O[C@@H](n3cnc(C(N)=O)n3)[C@H](O)[C@@H]2O)c(C)n1-c1cccnc1 returned NR3A LBD binder 1, EBI2 antag 0, MPTP inh 0 and SENP1 inh -13.
For Cc1ccc(Oc2nc3ccccn3c(=O)c2/C=C(\C#N)C(=O)Nc2c(C)n(C)n(-c3ccccc3)c2=O)c(C)c1 the results were NR3A LBD binder 0, EBI2 antag 63*, MPTP inh 1, SENP1 inh -20, EBI2 conf 58*, EBI2 ag 2 and bGal cs 3.
Screening CC(=O)Nc1ccc(S(=O)(=O)N(C)CC(=O)OC(C)C(=O)N(C)C2CCCCC2)cc1 (centres undefined) returned NR3A LBD binder -2, EBI2 antag 15, MPTP inh 0 and SENP1 inh -1.
`Clc1ccc2c(c1)c1ccccc1n2CN1CCOCC1` gave NR3A LBD binder -7, EBI2 antag -13, MPTP inh 2 and SENP1 inh 1.
`COC(=O)c1cc(-c2cc(OC)ccc2OC)nc2c1c(=O)n(C)c(=O)n2Cc1ccccc1` gave NR3A LBD binder -2, EBI2 antag 67*, MPTP inh 0, SENP1 inh -28, EBI2 conf 46, EBI2 ag -2 and bGal cs 24.
Screening CN(CC(=O)Nc1cccnc1)S(=O)(=O)c1ccc(Br)cc1 returned NR3A LBD binder 0, EBI2 antag -3, MPTP inh -2 and SENP1 inh 2.
`COc1ccc(N2CCN(C(=O)c3cc(=O)c4ccc(C)cc4o3)CC2)cc1` gave NR3A LBD binder 0, EBI2 antag 50*, MPTP inh -1, SENP1 inh 1, EBI2 conf 49, EBI2 ag -2 and bGal cs -16.
For CSc1ccccc1OCc1cc(C(=O)NCCn2nc(C)cc2C)no1 the results were NR3A LBD binder -1, EBI2 antag 17, MPTP inh 0 and SENP1 inh -1.
For COc1cc(-c2nc3ccc(C)cn3c2NCc2ccccc2)ccc1SC1CCCCC1 the results were NR3A LBD binder -11, EBI2 antag 72*, MPTP inh 6, SENP1 inh -30, EBI2 conf 55*, EBI2 ag 2 and bGal cs -1.
N#C/C(=C\c1ccc(Br)s1)C(=O)N1CCN(c2ccccc2)CC1 was read as NR3A LBD binder 4, EBI2 antag 73*, MPTP inh -1, SENP1 inh 21, EBI2 conf 21, EBI2 ag 0 and bGal cs 8.
Screening CSC1=NC=C(C#N)C2=NC(c3c(Cl)cccc3Cl)NN12 (centres undefined) returned EBI2 antag 6, MPTP inh 0 and SENP1 inh 0.
For O=C(NC1CCS(=O)(=O)C1)c1ccc2c(c1)OCO2 (centres undefined) the results were NR3A LBD binder -1, EBI2 antag -22, MPTP inh -1 and SENP1 inh -1.
For O=C(NCc1ccc(Cl)cc1)C1CCCN(C(=O)c2ccc(Cl)cc2)C1 (centres undefined) the results were NR3A LBD binder 0, EBI2 antag 66*, MPTP inh 0, SENP1 inh 0, EBI2 conf 34, EBI2 ag -2 and bGal cs -11.
Screening Cc1cc(C#N)c(C)c(SCc2[nH]nc3c2C(c2ccccc2)C(C#N)=C(N)O3)n1 (centres undefined) returned NR3A LBD binder -2, EBI2 antag 68*, MPTP inh 8, SENP1 inh -12, EBI2 conf 55*, EBI2 ag 0 and bGal cs 7.
For CCOC(=O)CN1C(=O)S/C(=C/c2ccc(C)o2)C1=O the results were NR3A LBD binder -4, EBI2 antag -8, MPTP inh -1 and SENP1 inh -3.
For CCOC(=O)[C@]12CCCC=C1N(CCC1=CCCCC1)C(=O)[C@H](CC(=O)NCCCN1CCCC1=O)C2 the results were EBI2 antag -8, MPTP inh 0 and SENP1 inh 0.
For COc1cc2cc(CCCOC(=O)CCC(=O)O)oc(=O)c2cc1OC the results were NR3A LBD binder -1, EBI2 antag -3, MPTP inh 1 and SENP1 inh 2.
Screening Cc1ccc(C2=CC(=O)C[C@H](c3ccc4c(c3)OCO4)C2)cc1 returned NR3A LBD binder -3, EBI2 antag 48*, MPTP inh 1, SENP1 inh 1, EBI2 conf 37, EBI2 ag 1 and bGal cs 10.
For COc1ccc(S(=O)(=O)N2CCN(C(=O)CCc3c[nH]c4ccccc34)CC2)cc1 the results were NR3A LBD binder 4, EBI2 antag 3, MPTP inh -3 and SENP1 inh -1.
Screening CCOc1ccc(C(=O)/C=C/c2ccc(SC)cc2)cc1 returned NR3A LBD binder -35, EBI2 antag 61*, MPTP inh 1, SENP1 inh -27, EBI2 conf 50*, EBI2 ag 0 and bGal cs 7.
C[C@@H]1CN([C@H](C)CO)C(=O)c2cccc(NC(=O)NC3CCCCC3)c2O[C@@H]1CN(C)C(=O)Nc1ccc(C(F)(F)F)cc1 was read as NR3A LBD binder 5, EBI2 antag 72*, MPTP inh 0, SENP1 inh -1, EBI2 conf 46, EBI2 ag -1 and bGal cs -11.
`Cn1nnnc1Sc1ncnc2scc(-c3cc4ccccc4o3)c12` gave NR3A LBD binder -11, EBI2 antag 16, MPTP inh -1 and SENP1 inh -9.
Screening Cc1ccccc1OC(=O)c1cccnc1 returned NR3A LBD binder 1, EBI2 antag -4, MPTP inh 0 and SENP1 inh 0.
O=C(N/N=C/c1cccc2cccnc12)c1ccccc1O was read as NR3A LBD binder -6, EBI2 antag 71*, MPTP inh 2, SENP1 inh 1, EBI2 conf 81*, EBI2 ag -1 and bGal cs -6.
For Nc1n[nH]c(N)c1N=Nc1ccc2c(c1)OCO2 the results were NR3A LBD binder -2, EBI2 antag -2, MPTP inh -5 and SENP1 inh 1.
Screening O=C(c1ccc(Cl)cc1)N1CCN(CCOc2ccccc2)CC1 returned NR3A LBD binder 2, EBI2 antag 46*, MPTP inh 1, SENP1 inh -1, EBI2 conf 11, EBI2 ag 1 and bGal cs 5.
